Only some compounds are listed: those with a hit (about 9.2% of all), similar ones and a draw of the others.
Dynein cargo inh: blocks dynein driven cargo transport along microtubules | 3617.4 mouse cells, GR-EGFP nuclear translocation imaging; test concentration mostly 20 µM; stimulated with dexamethasone, 1 µM; active compounds read low | z-score, hits read low | 220,000 tested, 0.47% active | AID 1381;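 active means plate z-score of nuclear minus cytoplasmic receptor signal below a set negative limit, without overly bright fluorescence or cell loss, cut at about -3.5 in these data, passing the limit was not always enough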;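 further: z-score of nuclear minus cytoplasmic ring GR-EGFP intensity difference per well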
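Buffer or medium: Induction medium lacking tetracycline, stripped serum | Also added: Dexamethasone agonist, 1.0 µM final, for 30 min | Timing: 48 h induction, 1 h compound, 30 min dex at 37 °C | Detection: Formaldehyde fixation, Hoechst nuclear stain, 10x automated fluorescence imaging | Measure: Nuclear versus cytoplasmic GR-EGFP signal, averaged per well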
Autophagy mod: autophagy modulation, high-content screen. MEF GFP-LC3 puncta imaging; test concentration mostly 10 µM. calls only at 10 µM (by protocol). 190,000 tested, 0.98% active. AID 463193;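 active means percentage of spot-positive cells more than 3 SD above its plate mean, without a fluorescence outlier flag or 80% toxicity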;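 further: spot-positive cell cutoff set from DMSO-treated cells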
Lmaj promast: Leishmania major promastigote growth inhibition; Leishmania major promastigotes, resazurin fluorescence viability; 200,000 tested, 9% active; AID 1063; inhibition, % at 10 µM; in the data active means inhibition above about 50%;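 further: promastigotes grown with compound for 44 hours at 28 °C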
HCT116 PTEN-null: PTEN-deleted cell growth suppression | viability, % at 10 µM | HCT116 PTEN-null viability, CellTiter-Glo, 60 h; active compounds read low | 140,000 tested, 1.2% active;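 active means viability at or below a set limit, 4 SD under the median of all tested compounds, cut at about 3.7% in these data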;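 further: PTEN knockout HCT116 line with beta catenin targeted HCT116 as companion control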
bCat KO growth: beta-catenin-lacking colon tumor cell growth suppression; HCT116 beta-catenin knockout viability, CellTiter-Glo, 60 h; active compounds read low; viability, % at 10 µM; 140,000 tested, 1.5% active;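 active means viability at or under a set limit, the compound median less 4 SD, cut at about 6% in these data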;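 further: 0% = Hyamine 1622 control at 20 µM and 100% = untreated cell control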
An asterisk follows results filed as active; i = inactive; nt = no result given; + = active, no number.

SMILES	Dynein cargo inh	Autophagy mod	Lmaj promast	HCT116 PTEN-null	bCat KO growth
Cc1c2c(nc3nnnn13)CCCC2	0.475	i	-4.8	nt	nt
CC1(C)CC(=O)C2=C(C1)N1C(=C(C#N)C2c2ccccc2Cl)N=C(N)c2ccccc21 (stereo not drawn)	-0.694	i	32.8	23.9	37.5
O=S(=O)(c1ccc(NC(=S)N/N=C/c2c3ccccc3cc3ccccc23)cc1)N1CCOCC1	-0.87	i	94.9*	nt	nt
O=C(c1cc2c(s1)CCCC2)N1CCN(S(=O)(=O)c2ccccc2C(F)(F)F)CC1	-0.055	i	77.3*	100.5	74.5
CCN(CC)CC#CCC(C)(c1ccccc1)c1ccccc1	-0.158	i	94.4*	10.0	10.0
O=C(CNCCc1ccccc1)N1CCc2ccccc2C1	-0.577	i	-2.5	nt	nt
O=C(CNC(=O)c1ccc(Cl)cc1)NCC(F)(F)F	0.16	i	55.1*	102.5	91.6
Cc1oc(S(=O)(=O)N(C)C)cc1C(=O)Nc1ccc(F)cc1	-1.3	nt	nt	nt	nt
CCCCCCCCCC[n+]1cccc2c3ccccc3ccc21	-0.209	i	100.5*	nt	nt
CCOc1ccc(CNC(=S)N/N=C/c2ccncc2)cc1	1.71	i	-1.5	91.5	87.8
Cc1ccc(NC(=O)C2=C(O)c3ccccc3N(C)S2(=O)=O)cc1	nt	i	-8.7	78.2	92.7
O=C(N/N=C/c1ccc(OCc2ccc(F)cc2)cc1)c1ccccc1	1.4	i	-3.9	nt	nt
CCOc1cc(/C=C2\CCC/C(=C\c3cc(Cl)c(O)c(OCC)c3)C2=O)cc(Cl)c1O	0.698	i	93.0*	1.7*	2.0*
O=C(NCCc1c[nH]c2ccccc12)C(=O)NCC1OCCN1S(=O)(=O)c1ccccc1 (stereo not drawn)	1.1	i	69.6*	nt	nt
Cc1ccc(C)c(OCCOCCN2CCOCC2)c1	0.0379	i	91.8*	87.6	101.6
Cc1ccc(C2N(c3cccc(Cl)c3)C(=O)N3CCCN23)cc1 (stereo not drawn)	1.3	nt	nt	nt	nt
O=C(Nc1cccc(F)c1)c1ccc(Br)o1	0.284	i	67.9*	93.7	80.8
CCOC(=O)c1c(NC(=O)COc2cccc3c2CCN(CC)C3=O)sc2c1CCC2	0.292	i	58.8*	78.2	83.5
Cc1ccc(CNC(=O)c2csc3c2CCCCC3)cc1	-0.505	i	-1.3	90.0	88.0
COc1ccc(-c2nnn(Cc3nc(N)nc(N4CCOCC4)n3)n2)cc1OC	-0.203	i	-3.7	100.8	94.4
Cc1ccc2nc(NC(=O)CCCC(=O)O)sc2c1	-0.924	i	-4.4	nt	nt
N#Cc1ccccc1NC(=O)CSc1nnc(-c2ccc(F)cc2)n1-c1ccccc1	0.421	i	3.3	82.1	88.3
Cc1ccc(/C=N/N2CCN(Cc3ccccc3)CC2)s1	1.41	i	-2.7	99.2	94.2
O=C(Nc1ccc(O)cc1)c1c(O)c2c([nH]c1=O)CCCC2	0.25	i	4.5	nt	nt
C/C(=N\Nc1nc(C)cc(C)n1)c1ccc(N2CCOCC2)cc1	0.0366	i	-7.7	nt	nt
SMILES	Dynein cargo inh	Autophagy mod	Lmaj promast	HCT116 PTEN-null	bCat KO growth
Cc1cc2c(cc1[N+](=O)[O-])NC(CNC(C)C)CC2 (stereo not drawn)	-0.721	nt	nt	nt	nt
Cc1nc(N/N=C/c2ccc(O)cc2)c2cnn(-c3ccccc3)c2n1	0.307	i	67.5*	nt	nt
O=C(C1CCC(Cn2c(=S)[nH]c3ccccc3c2=O)CC1)N1CCOCC1 (stereo not drawn)	-0.686	i	-0.5	82.7	85.5
CN(C)c1ccc(-c2n[nH]c(=S)n2-c2ccccc2)cc1	-0.487	i	17.9	nt	nt
Cc1ccc2nc(NC(=O)c3cccc(-c4cc5ccccc5oc4=O)c3)sc2c1	0.284	i	-1.6	2.2*	3.0*
Cc1cc(NC(=O)CN2C(=O)C3CC=CCC3C2=O)no1 (stereo not drawn)	0.0791	i	-8.5	100.2	96.6
Cc1cccc(N2CCN(C(=O)Cc3ccc(-n4c(=O)[nH]c5ccsc5c4=O)cc3)CC2C)c1 (stereo not drawn)	0.584	i	55.9*	84.0	83.8
COC(=O)c1nn(-c2ccc(OC)cc2)c(=O)cc1O	-0.756	i	-7.6	nt	nt
COc1ccc(C(C(=O)NC2CCCC2)N(C(=O)c2snc(-c3ccc(F)cc3)c2N)c2ccc(F)cc2)cc1 (stereo not drawn)	2.42	i	71.0*	7.4	5.5*
COc1cc(CNCCc2ccccc2)ccc1OCC(N)=O	-0.0989	i	-2.3	97.8	94.7
Cc1ccccc1-n1nc(C)c2cc(C(=O)N3CCN(S(=O)(=O)c4ccc(F)cc4)CC3)sc21	0.234	i	52.5*	67.9	69.0
CCc1cc(C(=O)OC)c(NC(=O)C2CC(=O)NN2Cc2ccccc2)s1 (stereo not drawn)	-0.33	i	99.3*	78.0	94.0
Cc1cc(C)cc(N=c2c([N+](=O)[O-])nn(-c3ccc(Cl)cc3)n2O)c1	0.333	i	94.8*	nt	nt
C=CCNC(=O)C1CC(=O)N(c2ccc(OCC(=O)Nc3ccc(Cl)c(C(F)(F)F)c3)cc2)C1 (stereo not drawn)	1.19	i	-0.4	1.9*	1.9*
O=C1C(NS(=O)(=O)c2ccc(Cl)cc2)=C(N2CCCCC2)C(=O)c2ccccc21	0.629	i	89.1*	65.1	64.8
O=C(Cc1ccc(Cl)cc1Cl)Nc1ccc(OC(F)F)c(Cl)c1	-0.0143	i	52.5*	79.5	87.0
CN(Cc1ccccc1)c1ccc(N2C(=O)CCCC2=O)cc1[N+](=O)[O-]	0.468	i	81.5*	94.4	90.8
CC(C)CN(CCOc1cccc(N2C(=O)C3=C(CCCC3)C2=O)c1)CC(C)C	0.205	i	62.5*	88.4	89.5
Cc1cccc(C)c1NC(=O)N1CCC(N2CCCCC2)CC1	-0.373	i	0.2	104.4	98.7
Cn1c2ccccc2c(=O)c2c(=O)n(C3CCCCC3)c(-c3ccco3)nc21	-0.366	i	31.7	3.4*	4.1*
Cc1c(NC(=S)N2CCN(c3cccc(Cl)c3)CC2)c(=O)n(-c2ccccc2)n1C	0.426	i	0.3	nt	nt
COc1ccc(OCCCN2CCCC(C)C2)cc1 (stereo not drawn)	-0.663	i	97.3*	108.9	97.4
CCCCNc1nc(=S)[nH]c2cc(OC)c(OC)cc12	0.39	i	25.7	72.9	80.9
COc1ccc(/C=C/C(=O)N(C)Cc2cccs2)cc1S(=O)(=O)N1CCOCC1	0.00505	i	-1.9	nt	nt
COc1cc(/C=N/NC(=O)CCn2c3ccccc3c3ccccc32)cc(OC)c1OC	0.386	i	6.7	92.7	95.1
SMILES	Dynein cargo inh	Autophagy mod	Lmaj promast	HCT116 PTEN-null	bCat KO growth
C/C(=N\NC(=O)c1ccc(Cn2cc(Br)cn2)o1)c1cccc(NC(=O)C(C)C)c1	0.223	i	89.6*	106.0	108.0
CN(C)NC(=O)c1cccc(Cl)c1	-0.0925	nt	nt	nt	nt
COc1ccc2cc(-c3[nH]ncc3CN3C[C@@H]4CCC[C@H]3C4)ccc2c1	-0.0739	i	18.2	nt	nt
O=C(NNc1c2ccccc2nc2ccccc12)c1ccc(O)cc1O	-0.869	i	99.3*	62.8	66.0
CCC(C)C(NC(N)=O)C(=O)Nc1ccc(C)c(Cl)c1 (stereo not drawn)	0.0144	i	58.4*	94.5	88.8
O=C1c2cccc3cc([N+](=O)[O-])cc(c23)C(=O)N1c1ccccc1O	-0.334	i	98.2*	nt	nt
